Consider 24 compounds from ChEMBL document CHEMBL3603735 (J Med Chem, 2015).

The target in experiment [1] is Neuronal acetylcholine receptor; alpha4/beta2 (Rattus norvegicus, UniProt P09483+P12390). The experiment is described as follows: Displacement of [3H]epibatidine from alpha4beta2 nAChR in rat cortex membranes by liquid scintillation counting method. Format: cell membranes. In outline:
(§1)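 Rat hippocampus (α7) or cortex (α4β2) membranes. Ki obtained by simultaneous nonlinear least-squares fitting of three saturation plus three competition binding experiments per compound per subtype.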
Background: Loss of bound radioactivity is the signal in a displacement assay; it reports binding, not function.

Experiment [2] deals with T1, Neuronal acetylcholine receptor; alpha3/beta4 (Homo sapiens, UniProt P30926+P32297). The experiment is described as follows: Displacement of [3H]epibatidine from human alpha3beta4 nAChR expressed in HEK293 cell membranes by liquid scintillation counting method. In short, it runs like this: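 Competition against [3H]epibatidine on membranes of human α3β4-transfected cells. Ki obtained by simultaneously fitting three independent saturation and three competition experiments per compound with nonlinear least squares.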
T1 sequence (P30926 whole entry): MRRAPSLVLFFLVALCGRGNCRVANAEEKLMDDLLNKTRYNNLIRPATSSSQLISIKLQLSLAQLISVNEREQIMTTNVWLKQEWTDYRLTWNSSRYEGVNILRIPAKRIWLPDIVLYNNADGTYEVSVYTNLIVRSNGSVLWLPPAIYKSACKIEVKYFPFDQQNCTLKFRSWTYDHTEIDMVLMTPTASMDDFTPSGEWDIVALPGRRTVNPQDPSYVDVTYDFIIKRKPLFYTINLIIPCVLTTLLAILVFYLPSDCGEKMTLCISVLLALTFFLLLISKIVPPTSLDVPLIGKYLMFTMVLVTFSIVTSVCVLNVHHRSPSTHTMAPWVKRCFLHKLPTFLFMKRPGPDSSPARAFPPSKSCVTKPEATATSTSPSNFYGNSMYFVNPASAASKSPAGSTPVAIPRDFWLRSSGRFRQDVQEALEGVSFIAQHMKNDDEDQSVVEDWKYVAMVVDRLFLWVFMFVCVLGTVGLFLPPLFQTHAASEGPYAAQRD
T1 sequence (P32297 whole entry): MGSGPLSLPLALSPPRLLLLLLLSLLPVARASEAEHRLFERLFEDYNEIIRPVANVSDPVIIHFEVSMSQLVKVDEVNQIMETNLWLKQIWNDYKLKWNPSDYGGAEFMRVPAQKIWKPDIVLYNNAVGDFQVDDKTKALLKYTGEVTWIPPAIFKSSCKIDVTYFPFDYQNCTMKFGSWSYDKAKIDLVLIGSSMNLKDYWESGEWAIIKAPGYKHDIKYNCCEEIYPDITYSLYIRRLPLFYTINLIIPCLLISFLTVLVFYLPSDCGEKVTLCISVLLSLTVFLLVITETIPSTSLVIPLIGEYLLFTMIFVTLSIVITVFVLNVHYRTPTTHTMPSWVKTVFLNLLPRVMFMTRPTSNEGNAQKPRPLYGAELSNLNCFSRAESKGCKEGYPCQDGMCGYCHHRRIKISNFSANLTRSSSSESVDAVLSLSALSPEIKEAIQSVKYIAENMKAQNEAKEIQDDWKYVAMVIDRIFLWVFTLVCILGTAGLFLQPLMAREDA

In experiment [3] the target is Neuronal acetylcholine receptor subunit alpha-7 (Rattus norvegicus, UniProt Q05941). Nature of the experiment: Displacement of [125I]]-alpha-bungarotoxin from alpha7 nAChR in rat hippocampus membranes by liquid scintillation counting method. Format: cell membranes, Membrane. In outline:
as §1

The target in experiment [4] is T1, Neuronal acetylcholine receptor; alpha3/beta4. Nature of the experiment: Agonist activity at human alpha3beta4 nAChR expressed in rat GH4C1 cells assessed as induction of peak current amplitude at holding potential of -70 mV by whole-cell patch clamp assay relative to acetylcholine. Format: cell-based. The note with it: GH4-C1. In short, it runs like this:
(§2)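 Human α3β4 or α4β2 nAChR transiently transfected into rat anterior pituitary GH4C1 cells (0.5 μg each subunit cDNA, magnetofection). Whole-cell patch clamp at −70 mV holding potential, with gravity-driven fast perfusion. Agonist concentrations applied sequentially. Peak currents normalized to 1 mM ACh on the same cell. EC50, Imax and nH from Hill equation fit.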
Background: Patch clamp records ionic current or voltage across a cell membrane.

In experiment [5] the target is T2, Neuronal acetylcholine receptor; alpha4/beta2 (Homo sapiens, UniProt P17787+P43681). Nature of the experiment: Agonist activity at human alpha4beta2 nAChR expressed in rat GH4C1 cells assessed as induction of peak current amplitude at holding potential of -70 mV by whole-cell patch clamp assay. Format: cell-based, GH4-C1. In short, it runs like this: as §2
T2 sequence (P17787 whole entry): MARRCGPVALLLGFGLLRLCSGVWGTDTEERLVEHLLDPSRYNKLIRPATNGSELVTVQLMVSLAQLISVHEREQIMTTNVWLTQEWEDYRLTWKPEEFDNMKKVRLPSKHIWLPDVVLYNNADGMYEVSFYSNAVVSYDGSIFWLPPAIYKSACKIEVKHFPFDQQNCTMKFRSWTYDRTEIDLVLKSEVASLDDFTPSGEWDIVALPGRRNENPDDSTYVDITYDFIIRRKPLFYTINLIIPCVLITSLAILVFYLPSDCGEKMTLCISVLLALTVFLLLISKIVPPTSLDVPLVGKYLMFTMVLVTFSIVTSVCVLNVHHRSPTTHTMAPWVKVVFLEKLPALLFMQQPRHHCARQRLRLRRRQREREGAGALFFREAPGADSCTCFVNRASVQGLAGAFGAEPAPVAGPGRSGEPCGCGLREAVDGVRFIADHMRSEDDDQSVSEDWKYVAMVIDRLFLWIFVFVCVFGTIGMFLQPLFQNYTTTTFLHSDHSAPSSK
T2 sequence (P43681 whole entry): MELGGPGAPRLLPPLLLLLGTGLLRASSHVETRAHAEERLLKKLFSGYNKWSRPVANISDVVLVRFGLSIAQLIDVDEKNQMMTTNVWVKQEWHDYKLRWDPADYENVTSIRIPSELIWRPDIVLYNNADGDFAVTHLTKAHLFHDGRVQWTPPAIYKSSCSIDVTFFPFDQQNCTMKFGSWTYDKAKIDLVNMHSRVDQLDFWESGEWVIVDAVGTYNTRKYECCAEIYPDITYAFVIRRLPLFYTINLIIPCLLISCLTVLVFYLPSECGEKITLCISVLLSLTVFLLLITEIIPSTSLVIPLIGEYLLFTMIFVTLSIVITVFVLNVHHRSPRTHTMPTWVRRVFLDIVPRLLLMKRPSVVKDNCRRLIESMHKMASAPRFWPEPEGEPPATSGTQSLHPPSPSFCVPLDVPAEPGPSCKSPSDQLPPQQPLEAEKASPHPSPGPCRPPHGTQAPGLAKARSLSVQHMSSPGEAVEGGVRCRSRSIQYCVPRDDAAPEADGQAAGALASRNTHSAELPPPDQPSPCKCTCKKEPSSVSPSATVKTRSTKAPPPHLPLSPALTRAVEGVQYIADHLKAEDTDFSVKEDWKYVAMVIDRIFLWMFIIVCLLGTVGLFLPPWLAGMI
Experiment [6] deals with T2, Neuronal acetylcholine receptor; alpha4/beta2. Nature of the experiment: Agonist activity at human alpha4beta2 nAChR expressed in rat GH4C1 cells assessed as induction of peak current amplitude at holding potential of -70 mV by whole-cell patch clamp assay relative to acetylcholine. Format: cell-based. The following applies: GH4-C1. In short, it runs like this:
as §2

For experiment [7], the target named is T1, Neuronal acetylcholine receptor; alpha3/beta4. The experiment is described as follows: Agonist activity at human alpha3beta4 nAChR expressed in rat GH4C1 cells assessed as induction of peak current amplitude at holding potential of -70 mV by whole-cell patch clamp assay. Format: cell-based, GH4-C1. In outline:
(§3)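 Human α3β4 or α4β2 subunit cDNAs (0.5 μg each) transiently transfected into rat GH4C1 cells by magnetofection. Whole-cell voltage clamp at −70 mV, 85−90% series-resistance compensation, fast gravity-perfusion exchanger. Agonist concentrations applied sequentially; peak currents normalized to 1 mM ACh on the same cell. EC50 and nH from Hill-equation fit where possible.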

Experiment [8] addresses T2, Neuronal acetylcholine receptor; alpha4/beta2. Nature of the experiment: Agonist activity at human alpha4beta2 nAChR in (alpha4)3(beta2)2 stoichiometry form relative to control. Format: protein-complex assay.
The target is the same in experiment [9]. Nature of the experiment: Selectivity index, ratio of EC50 for human alpha3beta4 nAChR expressed in rat GH4C1 cells to EC50 for human alpha4beta2 nAChR expressed in rat GH4C1 cells. Format: cell-based. The following applies: GH4-C1. In outline: as §3

Sequence of Neuronal acetylcholine receptor subunit alpha-7 (Q05941 whole entry): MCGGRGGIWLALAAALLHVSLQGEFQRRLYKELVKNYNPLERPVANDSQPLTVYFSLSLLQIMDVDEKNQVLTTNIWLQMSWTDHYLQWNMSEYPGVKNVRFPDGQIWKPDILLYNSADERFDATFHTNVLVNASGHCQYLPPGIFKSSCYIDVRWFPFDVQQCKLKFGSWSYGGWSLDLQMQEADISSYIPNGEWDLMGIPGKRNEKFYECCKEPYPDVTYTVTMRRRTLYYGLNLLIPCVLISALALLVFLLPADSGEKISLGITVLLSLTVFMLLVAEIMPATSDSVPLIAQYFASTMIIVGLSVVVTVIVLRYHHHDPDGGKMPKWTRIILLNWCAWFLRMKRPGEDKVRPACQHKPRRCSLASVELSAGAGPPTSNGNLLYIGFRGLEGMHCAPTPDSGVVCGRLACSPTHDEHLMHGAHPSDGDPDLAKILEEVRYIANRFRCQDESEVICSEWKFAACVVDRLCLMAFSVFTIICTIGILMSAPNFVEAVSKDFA
Sequence of Neuronal acetylcholine receptor; alpha4/beta2 (Rattus norvegicus, UniProt P09483+P12390) (P09483 whole entry): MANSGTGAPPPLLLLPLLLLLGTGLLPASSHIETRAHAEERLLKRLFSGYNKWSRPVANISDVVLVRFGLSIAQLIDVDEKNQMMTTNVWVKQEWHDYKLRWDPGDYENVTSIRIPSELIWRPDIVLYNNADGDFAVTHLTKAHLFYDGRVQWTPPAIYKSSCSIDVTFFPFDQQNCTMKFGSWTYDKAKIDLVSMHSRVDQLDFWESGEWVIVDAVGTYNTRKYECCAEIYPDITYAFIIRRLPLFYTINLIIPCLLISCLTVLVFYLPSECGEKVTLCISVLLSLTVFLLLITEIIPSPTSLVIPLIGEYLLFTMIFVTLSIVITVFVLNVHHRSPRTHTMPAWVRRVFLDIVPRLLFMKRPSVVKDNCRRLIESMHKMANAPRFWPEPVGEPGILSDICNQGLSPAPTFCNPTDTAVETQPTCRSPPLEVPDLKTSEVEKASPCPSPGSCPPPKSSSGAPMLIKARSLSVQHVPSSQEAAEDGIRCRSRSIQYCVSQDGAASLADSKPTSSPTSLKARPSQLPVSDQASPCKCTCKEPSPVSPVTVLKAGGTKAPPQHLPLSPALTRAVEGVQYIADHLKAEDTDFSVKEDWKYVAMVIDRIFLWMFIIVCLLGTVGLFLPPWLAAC
Sequence of Neuronal acetylcholine receptor; alpha4/beta2 (Rattus norvegicus, UniProt P09483+P12390) (P12390 whole entry): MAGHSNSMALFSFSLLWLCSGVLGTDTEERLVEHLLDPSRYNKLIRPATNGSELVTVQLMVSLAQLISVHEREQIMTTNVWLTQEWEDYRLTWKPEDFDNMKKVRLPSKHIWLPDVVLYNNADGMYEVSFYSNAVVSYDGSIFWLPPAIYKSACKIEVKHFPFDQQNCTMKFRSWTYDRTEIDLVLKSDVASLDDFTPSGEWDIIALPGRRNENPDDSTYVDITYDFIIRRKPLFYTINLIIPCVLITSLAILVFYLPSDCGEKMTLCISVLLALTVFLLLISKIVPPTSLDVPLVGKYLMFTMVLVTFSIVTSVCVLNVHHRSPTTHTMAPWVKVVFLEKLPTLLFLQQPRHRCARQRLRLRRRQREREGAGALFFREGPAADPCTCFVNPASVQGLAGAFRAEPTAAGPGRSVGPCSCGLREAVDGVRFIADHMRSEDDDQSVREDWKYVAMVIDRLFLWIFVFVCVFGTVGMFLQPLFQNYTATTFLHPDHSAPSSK

`C[C@H](Oc1cccc(O)c1)[C@@H]1CCCN1C`: the Ki (commonly the dissociation constant of the complex between target and ligand, obtained from inhibition or displacement) was 192 nM in experiment [1], 752 nM in experiment [2] and 743 nM in [3].
For the compound `Oc1cccc(OC[C@@H]2CCCN2)c1`, the Ki in experiment [1] was 407 nM; in experiment [2], 3800 nM; in [3] it was 212 nM.
In the case of `COc1ccc(O)cc1OC[C@@H]1CCCN1`, the Ki in [1] stood at 1080 nM; in experiment [2], 7700 nM.
With `COc1ccncc1OC[C@@H]1CCCN1`, the Ki in [1] turned out to be 613 nM; in experiment [2], 2900 nM; in [3] it was 21500 nM.
Regarding `COc1ccccc1OC[C@@H]1CCCN1C`, the Ki was 9400 nM in [1] and 749 nM in experiment [2].
The compound `CN1CC[C@H]1COc1ccccc1` showed an inhibition constant (Ki) in [1] of 101 nM.
On to `C[C@@H](Oc1cccnc1)[C@@H]1CCCN1C` (racemic), for which the Imax in [4] stood at 7%; in [6], 39%. In experiment [5], the EC50 (usually the concentration giving half of the maximal effect) worked out at 13 nM. Further, the Ki in [1] stood at 27 nM; in [2], 5000 nM; in experiment [3], 388 nM.
Regarding `Oc1cncc(OC[C@@H]2CCCN2)c1`, the Ki was found to be 2.5 nM in [1], 100 nM in [2] and 3500 nM in experiment [3].
`CN1CC[C@H]1COc1cccc(O)c1`: the values for the Imax in [4] and in experiment [6] were 57% and 131%, respectively. Moreover, the Ki in experiment [1] was 8.5 nM; in [2], 102 nM; in experiment [3], 29 nM. In addition, the EC50 in experiment [7] is 9200 nM.
For `Oc1cccc(OC[C@@H]2CCN2)c1`, the figures for the Ki in [1], in [2] and in experiment [3] were 7.1 nM, 40 nM and 1200 nM, respectively.
Turning to `CN1CCC[C@H]1COc1cncc(O)c1`, the Imax was 15% in experiment [4] and 661% in experiment [6]. In addition, the EC50 in experiment [5] was found to be 73000 nM. Also, the Ki was 3.7 nM in experiment [1], 235 nM in [2] and 321 nM in [3].
`COc1ccccc1OC[C@@H]1CCCN1`: the Ki in experiment [1] was found to be 53500 nM; in experiment [2], 3600 nM.
`COc1ncccc1OC[C@@H]1CCCN1C`: the Ki was found to be 7280 nM in experiment [1] and 793 nM in experiment [2].
On to `C[C@@H](Oc1cccc(O)c1)[C@@H]1CCCN1C` (racemic), for which the figures for the Ki in experiment [1], in [2] and in experiment [3] were 11.1 nM, 257 nM and 57 nM, respectively.
In the case of `C[C@H](Oc1cccnc1)[C@@H]1CCCN1C`, the Ki in [1] worked out at 877 nM; in experiment [2] it was 5600 nM; in [3] it was 6100 nM.
`COc1ncccc1OC[C@@H]1CCCN1`: the figures for the Ki in experiment [1] and in experiment [2] were 8960 nM and 5300 nM, respectively.
`c1ccc(OC[C@@H]2CCN2)cc1` displayed a Ki in experiment [1] of 52 nM.
As for `COc1ccncc1OC[C@@H]1CCCN1C`, the Ki was 255 nM in [1], 2100 nM in experiment [2] and 9400 nM in experiment [3].
Consider `OCCCCC#Cc1cncc(OC[C@@H]2CCN2)c1`, for which the Imax in [4] stood at 24%; in experiment [6] it was 39%. In addition, the EC50 in experiment [5] was 0.27 nM. In experiment [8], this compound gave an Efficacy of 6%.
Take `CC(Oc1ccccc1)C1CCCN1C` (mixture of isomers): the Ki in experiment [1] is 4590 nM; in experiment [2], 1400 nM; in [3], 8900 nM.
As to `CN1CCC[C@H]1COc1cccc(O)c1`, the Imax stood at 85% in experiment [4] and 162% in experiment [6]. Also, the half-maximal effective concentration (EC50) in experiment [5] turned out to be 4400 nM; in experiment [7] it was 9000 nM. Besides, the inhibition constant Ki in [1] is 1.1 nM; in experiment [2], 74 nM; in [3], 119 nM.
In the case of `C[C@@H](Oc1ccccc1)[C@@H]1CCCN1C` (racemic), the inhibition constant Ki in [1] was 1550 nM; in experiment [2], 1300 nM; in experiment [3], 15200 nM.
Regarding `COc1ccc(O)cc1OC[C@@H]1CCCN1C`, the Imax was 7% in [4] and 17% in experiment [6]. The Ki in experiment [1] is 18.9 nM; in [2], 271 nM; in experiment [3], 1150 nM.
For the compound `CN1CCC[C@H]1[C@@H]1COc2ccc(O)cc2O1`, the Imax amounted to 28% in experiment [4] and 29% in experiment [6]. Further, the Ratio EC50 in experiment [9] turned out to be 57. Besides, the EC50 came out at 300 nM in [5] and 17000 nM in [7].
